These results are taken from ChEMBL document CHEMBL1250541, “20-Aminosteroids as a novel class of selective and complete androgen receptor antagonists and inhibitors of prostate cancer cell growth” (Bioorg Med Chem, 2010).

In test [1] the test system is LNCaP. Put plainly: Cytotoxicity against human LNCAP cells at 10 uM after 2 days. In kind it is functional, cell-based. The method, boiled down:
(§1)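 Cells seeded in triplicate in 6-well plates at 25 × 10³ (LNCaP) or 5 × 10³ (PC3) per well in medium with 5% FCS. After 2 days they were treated with DMSO or compounds, with medium and compound renewed every second/third day. Cells were counted on the indicated days and normalized to day 0. Atraric acid served as positive control.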

Test [2] deals with T1, Androgen receptor (Homo sapiens) (UniProt P10275).
T1 sequence (whole entry): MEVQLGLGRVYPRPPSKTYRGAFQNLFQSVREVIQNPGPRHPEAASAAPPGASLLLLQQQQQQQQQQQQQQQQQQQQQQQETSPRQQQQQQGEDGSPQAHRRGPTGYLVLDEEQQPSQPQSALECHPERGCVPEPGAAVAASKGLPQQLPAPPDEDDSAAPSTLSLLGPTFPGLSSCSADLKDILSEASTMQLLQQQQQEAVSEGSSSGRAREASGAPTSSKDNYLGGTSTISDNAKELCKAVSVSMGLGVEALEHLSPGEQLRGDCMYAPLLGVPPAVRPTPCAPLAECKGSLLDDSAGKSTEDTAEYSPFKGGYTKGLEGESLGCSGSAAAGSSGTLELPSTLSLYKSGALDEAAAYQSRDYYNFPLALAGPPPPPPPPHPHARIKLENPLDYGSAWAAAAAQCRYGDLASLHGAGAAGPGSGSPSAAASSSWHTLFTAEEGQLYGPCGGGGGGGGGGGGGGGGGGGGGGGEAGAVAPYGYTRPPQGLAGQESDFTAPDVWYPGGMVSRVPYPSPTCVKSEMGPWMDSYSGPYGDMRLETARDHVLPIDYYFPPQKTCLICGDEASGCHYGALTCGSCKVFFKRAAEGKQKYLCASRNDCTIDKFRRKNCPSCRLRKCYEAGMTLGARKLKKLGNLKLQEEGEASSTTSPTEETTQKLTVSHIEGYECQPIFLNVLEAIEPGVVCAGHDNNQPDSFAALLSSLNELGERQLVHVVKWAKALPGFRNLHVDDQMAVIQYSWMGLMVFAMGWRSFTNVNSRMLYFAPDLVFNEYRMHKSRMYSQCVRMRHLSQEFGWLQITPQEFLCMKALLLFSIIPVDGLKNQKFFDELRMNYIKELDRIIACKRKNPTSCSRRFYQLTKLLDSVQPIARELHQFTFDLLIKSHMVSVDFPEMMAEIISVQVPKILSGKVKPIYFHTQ
Put plainly: Agonist activity at human androgen receptor expressed in human CV1 cells assessed as induction of receptor-mediated transactivation by MMTV-luciferase reporter gene assay. As to conditions: CV-1. Format: functional, cell-based. Summed up: (§2)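 CV1 cells seeded at 1.2 × 10⁵ per well in DMEM with 5% charcoal-stripped serum, CaPO₄-transfected 18 h later with MMTV-luciferase reporter, human AR (wild type or T877A) expression vector and CMV-β-galactosidase control. After 24 h, medium was replaced with compounds alone or R1881. Cells were harvested 96 h later. Luciferase was normalized to β-gal (RLU). Duplicates, repeated at least twice.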
(In general: In a reporter assay the amount or activity of a reporter protein is the signal.)

A further test has as its target T2, Androgen receptor (Homo sapiens, UniProt P10275).
T2 sequence (P10275 whole entry): T1 sequence (whole entry)
Put plainly: Antagonist activity at human androgen receptor expressed in human CV1 cells assessed as inhibition of receptor-mediated transactivation by MMTV-luciferase reporter gene assay. In kind it is functional, cell-based, CV-1.

Test [3] has as its system Androgen receptor (Homo sapiens), P10275 [T878A]. Put plainly: Agonist activity at human androgen receptor T877A mutant expressed in human CV1 cells assessed as induction of receptor-mediated transactivation by MMTV-luciferase reporter gene assay. Format: functional, cell-based. The following applies: CV-1. The method, boiled down: as §2
Test [4] addresses T1, Androgen receptor (Homo sapiens). Put plainly: Antagonist activity at human androgen receptor expressed in human CV1 cells assessed as inhibition of receptor-mediated transactivation at 1 uM by MMTV-luciferase reporter gene assay. Format: functional, cell-based. As to conditions: CV-1. The method, boiled down: (§3)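 CV1 cells in DMEM with 5% charcoal-stripped serum, transfected by CaPO₄ with MMTV-luciferase, wild-type or T877A human AR vector and CMV-β-galactosidase. Compounds were added together with the agonist R1881 24 h post-transfection. After a further 96 h, luciferase was read and normalized to β-gal activity as RLU. Duplicates, repeated at least twice. NBBS antagonist and DMSO served as controls.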

In test [5] the test system is Androgen receptor (Homo sapiens), P10275 [T878A]. Put plainly: Antagonist activity at human androgen receptor T877A mutant expressed in human CV1 cells assessed as inhibition of receptor-mediated transactivation at 1 uM by MMTV-luciferase reporter gene assay. In kind it is functional, cell-based. The following applies: CV-1. Summed up: as §3
Androgen receptor (Homo sapiens), P10275 [T878A], sequence (P10275 whole entry T878A): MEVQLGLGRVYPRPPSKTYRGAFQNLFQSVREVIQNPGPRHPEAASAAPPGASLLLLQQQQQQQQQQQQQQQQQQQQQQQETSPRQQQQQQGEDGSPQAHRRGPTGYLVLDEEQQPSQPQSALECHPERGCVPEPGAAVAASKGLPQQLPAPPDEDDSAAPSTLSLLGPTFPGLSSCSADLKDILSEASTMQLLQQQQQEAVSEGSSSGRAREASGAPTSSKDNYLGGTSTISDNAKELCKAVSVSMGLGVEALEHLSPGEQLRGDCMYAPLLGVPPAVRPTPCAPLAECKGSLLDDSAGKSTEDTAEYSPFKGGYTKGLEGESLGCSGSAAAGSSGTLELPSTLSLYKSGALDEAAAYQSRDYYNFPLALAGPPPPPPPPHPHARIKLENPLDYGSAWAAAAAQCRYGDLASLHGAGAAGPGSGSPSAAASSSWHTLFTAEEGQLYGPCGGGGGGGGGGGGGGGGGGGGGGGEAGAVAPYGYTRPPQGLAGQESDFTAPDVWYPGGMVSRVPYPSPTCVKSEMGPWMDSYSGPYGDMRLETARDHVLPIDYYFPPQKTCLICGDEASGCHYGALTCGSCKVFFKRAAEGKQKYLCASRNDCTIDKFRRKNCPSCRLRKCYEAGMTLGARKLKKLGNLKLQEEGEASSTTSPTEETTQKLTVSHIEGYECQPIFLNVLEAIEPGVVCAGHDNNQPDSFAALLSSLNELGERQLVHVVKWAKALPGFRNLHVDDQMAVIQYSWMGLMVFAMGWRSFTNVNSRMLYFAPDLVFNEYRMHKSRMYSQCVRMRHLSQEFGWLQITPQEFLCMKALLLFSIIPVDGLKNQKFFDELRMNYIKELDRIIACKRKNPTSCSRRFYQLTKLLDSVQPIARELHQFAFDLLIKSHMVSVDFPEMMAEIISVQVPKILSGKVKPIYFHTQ
Test [6] has as its target T1, Androgen receptor (Homo sapiens). Put plainly: Antagonist activity at human androgen receptor in human LNCAP cells assessed as inhibition of PSA mRNA expression by RT-PCR. Format: functional, cell-based. Summed up: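 LNCaP cells treated with or without androgens plus compounds at 10 µM. DMSO-treated cells served as control. PSA mRNA was normalized to beta-actin expression.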

The subject of a further test is PC-3. As to the kind of experiment: Cytotoxicity against human PC3 cells after 2 days. Format: functional, cell-based. The method, boiled down: as §1
Test [7] deals with LNCaP. As to the kind of experiment: Induction of senescence in human LNCAP cells assessed as beta galactosidase activity after 3 days. Format: functional, cell-based.
The subject of test [8] is Androgen receptor (Homo sapiens), P10275 [T878A]. As to the kind of experiment: Antagonist activity at human androgen receptor T877A mutant expressed in human CV1 cells assessed as inhibition of receptor-mediated transactivation by MMTV-luciferase reporter gene assay. Format: functional, cell-based. As to conditions: CV-1. The method, boiled down: as §3

Molecules are shown by their SMILES. The source made the active and inactive calls. The calls are words filed in the database; no cut-off is given here.

Consider `COC(=O)c1c(C)cc(O)c(C)c1O`, for which the result with LNCaP [1] was Active.

Consider `C[C@]12CC[C@H]3[C@@H](CC=C4C[C@@H](O)CC[C@@]43C)[C@@H]1CC[C@@H]2[C@]1(C)CC=CC(=O)N1`, for which the outcome (in [2]; in test [3]; in the test with PC-3) was inactive. Also, on Androgen receptor, the IC50 was 3000 nM. The result (in test [4]; in test [5]; in test [6]; in the test with LNCaP [1]; in the test with LNCaP [7]) was Active.

On to `C=CC[C@@](C)(N)[C@H]1CC[C@H]2[C@@H]3CC=C4C[C@@H](O)CC[C@]4(C)[C@H]3CC[C@@]21C`, for which, in test [2], the result was inactive. Besides, the result in [3] was Active.

In the case of `C[C@]12CC[C@H]3[C@@H](CC=C4C[C@@H](O)CC[C@@]43C)[C@@H]1CC[C@@H]2[C@](C)(N)Cc1ccccc1`, the outcome in test [2] was inactive.

For the compound `C[C@]12CC[C@H]3[C@@H](CCC4=CC(=O)CC[C@@]43C)[C@@H]1CC[C@@H]2[C@]1(C)CC=CC(=O)N1`, the result in test [2] was inactive. Besides, on Androgen receptor, the IC50 is 500 nM.

As to `C[C@]12CC[C@H]3[C@@H](CC=C4C[C@@H](O)CC[C@@]43C)[C@@H]1CC[C@@H]2[C@@]1(C)CC=CC(=O)N1`, the outcome in test [2] and in [3] was inactive. On Androgen receptor, the IC50 was 2000 nM. Besides, the outcome in [8] and in [6] was Active.

Take `C=CC(C)[C@@](C)(N)[C@H]1CC[C@H]2[C@@H]3CC=C4C[C@@H](O)CC[C@]4(C)[C@H]3CC[C@@]21C` (some centres undefined): the result in [2] was inactive. The outcome in test [3] was Active.

As to `C=CC[C@](C)(N)[C@H]1CC[C@H]2[C@@H]3CC=C4C[C@@H](O)CC[C@]4(C)[C@H]3CC[C@@]21C`, the result in [2] was inactive. Besides, the outcome in test [3] was Active.

The IC50 is the concentration that gives 50% inhibition.
